Laboratory results reported in ChEMBL document CHEMBL1158484 (J Med Chem, 2009).
Calls of active or inactive are those of the source. No cut-off for these calls is given here.

How the values were obtained:
L6 = assay: Cytotoxicity against rat L6 cells after 70 hrs by alamar blue assay; type: cell-based; conditions: L6, 70 h
[1] = system: Trypanosoma brucei rhodesiense; assay: Antitrypanosomal activity against bloodstream Trypanosoma brucei rhodesiense STIB900 after 70 hrs by alamar blue assay; type: functional, organism-based; conditions: STIB900, 70 h
Summary of the method: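 Bloodstream forms, 2000 per well, in supplemented MEM with Earle's salts (0.2 mM 2-mercaptoethanol, 1 mM pyruvate, 0.5 mM hypoxanthine, 15% heat-inactivated horse serum). Serial dilutions, 70 h at 37 °C, 5% CO2. IC50 from sigmoidal curves; two independent runs in duplicate. DMSO ≤1%.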

[2] = Selectivity index, ratio of IC50 for rat L6 cells to IC50 for bloodstream Trypanosoma brucei rhodesiense STIB900; type: toxicity, cell-based; conditions: read-out: Ratio IC50
Plasmodium falciparum = assay: Antiplasmodial activity after 48 hrs against chloroquine-resistant Plasmodium falciparum K1 infected human erythrocytes by [3H]hypoxanthine uptake; type: functional, organism-based
[3] = Selectivity index, ratio of IC50 for rat L6 cells to IC50 for chloroquine-resistant Plasmodium falciparum K1; type: toxicity, cell-based; conditions: read-out: Ratio IC50
Summary of the method: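 Ratio of L6 IC50 to P. falciparum K1 IC50. L6: 4000 cells, 70 h at 37 °C, Alamar blue fluorescence. Parasites: infected human erythrocytes (1.25% hematocrit, 0.3% parasitemia) in low-O2 gas for 48 h, then [3H]-hypoxanthine for 24 h, uptake counted. Sigmoidal IC50s, two independent runs in duplicate.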

Leishmania donovani [4] = assay: Antileishmanial activity against axenic amastigotes of Leishmania donovani MHOM/SD/62/1S-CL2D after 72 hrs; type: functional, organism-based
Summary of the method: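 Axenic amastigotes (adapted from promastigotes), 6×10^4 per well, amastigote medium, 37 °C. 2-fold compound dilutions; 72 h at 37 °C, humidified 5% CO2. Growth read by tetrazolium CellTiter absorbance at 490 nm several hours after reagent addition. IC50 from four-parameter dose–response fit. DMSO ≤1%.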

[5] = Selectivity index, ratio of IC50 for rat L6 cells to IC50 for axenic amastigotes of Leishmania donovani MHOM/SD/62/1S-CL2D; type: toxicity, cell-based; conditions: read-out: Ratio IC50
Summary of the method: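 Ratio of L6 IC50 to L. donovani IC50. L6: 4000 cells in RPMI 1640 with 10% FBS, 70 h at 37 °C, then Alamar blue 2–3 h, fluorescence 536/588 nm. Leishmania: 6×10^4 axenic amastigotes per well, 2-fold dilutions, 72 h at 37 °C in 5% CO2, tetrazolium CellTiter read at 490 nm. IC50 from a four-parameter dose–response fit.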

[6] = system: Trypanosoma brucei rhodesiense; assay: Antitrypanosomal activity against bloodstream Trypanosoma brucei rhodesiense STIB900 infected in NMRI mouse assessed as parasite free mouse survival at 5 mg/kg, ip administered for 4 consecutive days from day 3 to 6 postinfection measured up to 60 days; type: functional, organism-based; set-up: dose 5 mg/kg
Summary of the method: (§1)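 Female NMRI mice infected ip with 2×10^4 STIB900 bloodstream forms; groups of four dosed on 4 consecutive days, days 3-6 postinfection. Compounds in DMSO diluted with water to 10% DMSO. Untreated infected controls. Tail-blood parasitemia followed to day 60; surviving aparasitemic mice at day 60 scored cured; mean survival time recorded.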

[7] = system: Trypanosoma brucei rhodesiense; assay: Antitrypanosomal activity against bloodstream Trypanosoma brucei rhodesiense STIB900 infected in NMRI mouse assessed as survival rate at 5 mg/kg, ip administered 4 consecutive days from day 3 to 6 postinfection; type: functional; conditions: route intraperitoneal
Summary of the method: (§2)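 Female NMRI mice infected ip with 2×10^4 STIB900 bloodstream forms. Groups of four treated on days 3–6 postinfection. Compounds in DMSO diluted with water to a final 10% DMSO. Untreated infected controls. Tail blood checked for parasitemia to day 60. Surviving aparasitemic mice at day 60 scored cured; mean survival time in days from recorded deaths.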

[8] = system: Trypanosoma brucei rhodesiense; assay: Antitrypanosomal activity against bloodstream Trypanosoma brucei rhodesiense STIB900 infected in NMRI mouse assessed as parasite free mouse survival at 100 mg/kg, po administered for 4 consecutive days from day 3 to 6 postinfection measured up to 60 days; type: functional, organism-based; set-up: dose 100 mg/kg
[9] = system: Trypanosoma brucei rhodesiense; assay: Antitrypanosomal activity against bloodstream Trypanosoma brucei rhodesiense STIB900 infected in NMRI mouse assessed as survival rate at 100 mg/kg, po administered 4 consecutive days from day 3 to 6 postinfection; type: functional; summary of the method: as §2
[10] = system: Trypanosoma brucei rhodesiense; assay: Ratio compound IC50 to pentamidine IC50 for Trypanosoma brucei rhodesiense STIB900; type: functional
Leishmania donovani [11] = assay: Ratio of compound IC50 to pentamidine IC50 for Leishmania donovani MHOM/SD/62/1S-CL2D; type: functional
[12] = system: Trypanosoma brucei rhodesiense; assay: Antitrypanosomal activity against bloodstream Trypanosoma brucei rhodesiense STIB900 infected in NMRI mouse assessed as parasite free mouse survival at 25 mg/kg, po administered for 4 consecutive days from day 3 to 6 postinfection measured up to 60 days; type: functional, organism-based; set-up: dose 25 mg/kg; summary of the method: as §1
[13] = system: Trypanosoma brucei rhodesiense; assay: Antitrypanosomal activity against bloodstream Trypanosoma brucei rhodesiense STIB900 infected in NMRI mouse assessed as survival rate at 25 mg/kg, po administered 4 consecutive days from day 3 to 6 postinfection; type: functional; summary of the method: as §2
[14] = system: Trypanosoma brucei rhodesiense; assay: Antitrypanosomal activity against bloodstream Trypanosoma brucei rhodesiense STIB900 infected in NMRI mouse assessed as parasite free mouse survival at 2 mg/kg, ip administered for 4 consecutive days from day 3 to 6 postinfection measured up to 60 days; type: functional, organism-based; set-up: dose 2 mg/kg; summary of the method: as §2
[15] = system: Trypanosoma brucei rhodesiense; assay: Antitrypanosomal activity against bloodstream Trypanosoma brucei rhodesiense STIB900 infected in NMRI mouse assessed as survival rate at 2 mg/kg, ip administered 4 consecutive days from day 3 to 6 postinfection; type: functional; conditions: route intraperitoneal; summary of the method: as §2
[16] = system: Trypanosoma brucei rhodesiense; assay: Antitrypanosomal activity against bloodstream Trypanosoma brucei rhodesiense STIB900 infected in NMRI mouse assessed as survival rate at 1 mg/kg, ip administered 4 consecutive days from day 3 to 6 postinfection; type: functional; conditions: route intraperitoneal; summary of the method: as §2
[17] = system: Trypanosoma brucei brucei; assay: Antitrypanosomal activity against second-stage Trypanosoma brucei brucei GVR35 infected in african sleeping sickness CNS mouse model; type: functional, organism-based

| SMILES | IC50 (L6) [µM] | IC50 [1] [nM] | selectivity ratio [2] | IC50 (Plasmodium falciparum) [nM] | selectivity ratio [3] | IC50 (Leishmania donovani [4]) [µM] | selectivity ratio [5] | Activity [6] | Survival [7] [days] | Activity [8] | Survival [9] [days] | Ratio IC50 [10] | Ratio IC50 (Leishmania donovani [11]) | Activity [12] | Survival [13] [days] | Activity [14] | Survival [15] [days] | Survival [16] [days] | Activity [17] |
| --- | --- | --- | --- | --- | --- | --- | --- | --- | --- | --- | --- | --- | --- | --- | --- | --- | --- | --- | --- |
| N=C(N)c1cc(OCCCCCOc2ccnc(C(=N)N)c2)ccn1 | 59.3 | 51 | 1160 | 16 | 3710 | 38 | 2 | inactive | 14 |  |  |  |  |  |  |  |  |  |  |
| CO/N=C(\N)c1cc(OCCCCCOc2ccnc(/C(N)=N/OC)c2)ccn1 | 138 | 18200 | 8 | > 2000 | < 69 | > 100 | 1 |  |  | inactive | 11.75 |  |  |  |  |  |  |  |  |
| CC(C)NC(=N)c1ccc(OCCCCCOc2ccc(C(=N)NC(C)C)cn2)nc1 | > 155 | 276 | > 562 | 256 | > 605 | > 100 | 2 |  |  |  |  |  |  |  |  |  |  |  |  |
| N=C(N)c1ccc(OCCCCCOc2ccc(C(=N)N)nc2)cn1 | 4.9 | 1 | 4900 | 9 | 544 | 0.47 | 11 |  | >36 |  |  | 3 | 4 |  |  |  |  |  |  |
| CC(C)NC(=N)c1cc(OCCCCCOc2ccnc(C(=N)NC(C)C)c2)ccn1 | > 155 | 1700 | > 91 | 1330 | > 117 | > 100 | 2 |  |  |  |  |  |  |  |  |  |  |  |  |
| N/C(=N\O)c1cc(OCCCCCOc2ccnc(/C(N)=N/O)c2)ccn1 | 159 | 12000 | 13 | > 2100 | < 76 | 45 | 4 |  |  | inactive | 14.25 |  |  |  |  |  |  |  |  |
| c1cc(OCCCCCOc2cccc(C3=NCCN3)n2)nc(C2=NCCN2)c1 | 14.6 | 3070 | 5 | 568 | 26 | 24 | < 1 |  |  |  |  |  |  |  |  |  |  |  |  |
| c1cc(OCCCCCOc2ccnc(C3=NCCN3)c2)cc(C2=NCCN2)n1 | 80.8 | 12500 | 6 | 4260 | 19 | > 100 | < 1 |  |  |  |  |  |  |  |  |  |  |  |  |
| CO/N=C(/N)c1ccc(OCCCCCOc2ccc(/C(N)=N\OC)nc2)cn1 | 39.4 | 51200 | < 1 | 3500 | 11 | > 50 | < 1 |  |  |  |  |  |  | inactive | 19.5 |  |  |  |  |
| CC(C)NC(=N)c1ccc(OCCCCCOc2ccc(C(=N)NC(C)C)nc2)cn1 | 148 | 34 | 4350 | 6 | 24700 | 6 | 25 | inactive | 18.5 |  |  |  |  |  |  |  |  |  |  |
| N=C(N)c1cccc(OCCCCCOc2cccc(C(=N)N)n2)n1 | 114 | 19 | 6000 | 27 | 4220 | 4.1 | 28 | inactive | 22.5 |  |  |  |  |  |  |  |  |  |  |
| Nc1nc(N)nc(Nc2ccc([As]3SCC(CO)S3)cc2)n1 (centres undefined) [MELARSOPROL] |  |  |  |  |  |  |  |  |  |  |  |  |  |  |  | Active | >60 | >51.5 |  |
| N=C(N)c1ccc(OCCCCCOc2ccc(C(=N)N)cc2)cc1 [PENTAMIDINE] |  |  |  |  |  |  |  |  | >45 |  |  |  |  |  |  |  |  |  |  |
| N/C(=N\O)c1ccc(OCCCCCOc2ccc(/C(N)=N\O)cn2)nc1 | 16.4 | 27400 | < 1 | 6500 | 3 | > 100 | < 1 |  |  |  |  |  |  | inactive | 8.75 |  |  |  |  |
| CO/N=C(\N)c1ccc(OCCCCCOc2ccc(/C(N)=N\OC)cn2)nc1 | > 185 | 25900 | > 7 | 2240 | > 83 | > 100 | 2 |  |  |  |  |  |  |  |  |  |  |  |  |
| N/C(=N/O)c1ccc(OCCCCCOc2ccc(/C(N)=N\O)nc2)cn1 | 166 | 108000 | 2 | > 10700 | < 16 | > 100 | < 2 |  |  |  |  |  |  | Active | >60 |  |  |  | inactive |
| N/C(=N\O)c1cccc(OCCCCCOc2cccc(/C(N)=N/O)n2)n1 | 52.2 | 19000 | 3 | 10500 | 5 | > 50 | 1 |  |  |  |  |  |  |  |  |  |  |  |  |
| c1cc(OCCCCCOc2ccc(C3=NCCN3)cn2)ncc1C1=NCCN1 | 111 | 1420 | 78 | 1860 | 60 | > 100 | 1 |  |  |  |  |  |  |  |  |  |  |  |  |
| c1cc(C2=NCCN2)ncc1OCCCCCOc1ccc(C2=NCCN2)nc1 | 82.3 | 170 | 484 | 36 | 2290 | 36 | 2 | inactive | 12.75 |  |  |  |  |  |  |  |  |  |  |
| N=C(N)c1ccc(OCCCCCOc2ccc(C(=N)N)cn2)nc1 | 137 | 70 | 1960 | 329 | 416 | 39 | 4 | inactive | 17.75 |  |  |  |  |  |  |  |  |  |  |
